In ChEMBL document CHEMBL4765404, “Identification of benzofused five-membered sultams, potent dual NOD1/NOD2 antagonists in vitro and in vivo” (Eur J Med Chem, 2020):

Target: T1, Nucleotide-binding oligomerization domain-containing protein 2 (Homo sapiens, UniProt Q9HC29)
Assay: Antagonist activity at human NOD2 in HEK-Blue hNOD2 cells assessed as secreted alkaline phosphatase reporter activity preincubated for 3 hrs followed by stimulated with MDP for 20 hrs by Spectrophotometer method
Format: cell-based
Details: not given

T1 sequence (Q9HC29 whole entry, the tested form may be a part): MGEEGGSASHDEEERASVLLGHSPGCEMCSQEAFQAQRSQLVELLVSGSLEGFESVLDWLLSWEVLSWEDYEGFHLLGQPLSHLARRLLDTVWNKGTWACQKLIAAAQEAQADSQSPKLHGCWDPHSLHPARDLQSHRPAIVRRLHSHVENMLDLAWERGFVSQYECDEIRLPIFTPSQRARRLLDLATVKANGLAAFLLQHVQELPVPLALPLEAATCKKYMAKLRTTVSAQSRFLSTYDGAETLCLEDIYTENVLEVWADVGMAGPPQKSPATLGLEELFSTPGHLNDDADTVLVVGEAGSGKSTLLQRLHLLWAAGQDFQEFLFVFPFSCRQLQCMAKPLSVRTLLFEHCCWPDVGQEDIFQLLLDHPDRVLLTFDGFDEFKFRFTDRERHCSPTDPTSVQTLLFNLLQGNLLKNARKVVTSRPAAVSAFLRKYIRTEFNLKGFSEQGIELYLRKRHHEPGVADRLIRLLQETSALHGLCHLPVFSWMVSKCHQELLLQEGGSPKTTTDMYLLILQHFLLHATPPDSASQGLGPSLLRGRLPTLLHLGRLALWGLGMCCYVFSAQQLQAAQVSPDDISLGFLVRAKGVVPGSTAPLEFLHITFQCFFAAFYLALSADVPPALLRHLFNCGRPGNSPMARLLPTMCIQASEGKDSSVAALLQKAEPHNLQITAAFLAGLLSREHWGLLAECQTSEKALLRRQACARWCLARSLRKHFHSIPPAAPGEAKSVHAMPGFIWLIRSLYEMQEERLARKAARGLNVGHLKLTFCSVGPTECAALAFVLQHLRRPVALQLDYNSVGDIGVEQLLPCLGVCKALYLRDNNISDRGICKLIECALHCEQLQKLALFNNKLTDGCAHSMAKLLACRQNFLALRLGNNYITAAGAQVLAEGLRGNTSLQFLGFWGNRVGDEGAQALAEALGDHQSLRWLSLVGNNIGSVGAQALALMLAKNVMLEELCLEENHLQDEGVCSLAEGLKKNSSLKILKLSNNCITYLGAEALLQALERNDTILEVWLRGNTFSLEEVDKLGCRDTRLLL

`CCCCc1noc(CC2c3cccc(C)c3S(=O)(=O)N2C(=O)c2cccc(C(F)(F)F)c2)n1` (stereo not drawn) and `CCCCc1nnc(CC2c3cccc(C)c3S(=O)(=O)N2C(=O)c2cccc(C(F)(F)F)c2)o1` (stereo not drawn) are within 1.5-fold of each other in IC50: 5.74 µM for the first, 4.65 µM for the second.

Compared with `CCCCOC(=O)CC1c2cc(F)cc(C)c2S(=O)(=O)N1C(=O)c1ccc(C(F)(F)F)cc1` (stereo not drawn), `CCCCOC(=O)CC1c2cc(C)cc(C)c2S(=O)(=O)N1C(=O)c1ccc(C(F)(F)F)cc1` (stereo not drawn) is 3.6-fold lower in IC50: 6.7 µM for the first, 1.85 µM for the second. The second is the more potent here.

Going from `CCCCOC(=O)CC1c2cccc(C)c2S(=O)(=O)N1C(=O)c1ccc(Cl)cc1` (stereo not drawn) to `CCCCOC(=O)CC1c2cccc(C)c2S(=O)(=O)N1C(=O)c1ccc(C#N)cc1` (stereo not drawn), the IC50 rises from 1.74 µM to 5.45 µM (3.1-fold). The first is the more potent here.

`Cc1cccc2c1S(=O)(=O)N(C(=O)c1ccc(C(F)(F)F)cc1)C2CC(=O)OC(C)(C)C` (stereo not drawn) and `COC(=O)CC1c2cccc(C)c2S(=O)(=O)N1C(=O)c1ccc(C(F)(F)F)cc1` (stereo not drawn) are within 1.5-fold of each other in IC50: 4.65 µM for the first, 3.55 µM for the second.

Compared with `CCCCOC(=O)CC1c2c(OC)ccc(OC)c2S(=O)(=O)N1C(=O)c1ccc(C(F)(F)F)cc1` (stereo not drawn), `CCCCOC(=O)CC1c2cc(OC)cc(OC)c2S(=O)(=O)N1C(=O)c1ccc(C(F)(F)F)cc1` (stereo not drawn) is 1.8-fold lower in IC50: 7.03 µM for the first, 3.96 µM for the second. The second is the more potent here.

Going from `CCCCOC(=O)CC1c2ccc(Cl)c(C)c2S(=O)(=O)N1C(=O)c1ccc(C(F)(F)F)cc1` (stereo not drawn) to `CCCCOC(=O)CC1c2cccc(Cl)c2S(=O)(=O)N1C(=O)c1ccc(C(F)(F)F)cc1` (stereo not drawn), the IC50 falls from 9.83 µM to 1.39 µM (7.1-fold). The second is the more potent here.

Compared with `CCCCOC(=O)CC1c2c(F)ccc(C)c2S(=O)(=O)N1C(=O)c1ccc(C(F)(F)F)cc1` (stereo not drawn), `CCCCOC(=O)CC1c2cccc(C)c2S(=O)(=O)N1C(=O)c1ccc(C(F)(F)F)cc1` (stereo not drawn) is 3.4-fold lower in IC50: 4.05 µM for the first, 1.18 µM for the second.

Going from `CCCCOC(=O)CC1c2cccc(C)c2S(=O)(=O)N1C(=O)c1cccc(C(F)(F)F)c1` (stereo not drawn) to `CCCCOC(=O)CC1c2cccc(C)c2S(=O)(=O)N1C(=O)c1ccccc1C(F)(F)F` (stereo not drawn), the IC50 falls from 0.93 µM to 0.48 µM (1.9-fold). The second is the more potent here.

Compared with `CCCCOC(=O)CC1c2cccc(C)c2C(=O)N1C(=O)c1ccc(C(F)(F)F)cc1` (stereo not drawn), `CCCCOC(=O)CC1c2cccc(C(=O)OCCCC)c2S(=O)(=O)N1C(=O)c1ccc(C(F)(F)F)cc1` (stereo not drawn) is 1.8-fold higher in IC50: 2.36 µM for the first, 4.29 µM for the second. The first is the more potent here.

Target: T1, Nucleotide-binding oligomerization domain-containing protein 2
Assay: Antagonist activity at human NOD2 in HEK-Blue hNOD2 cells assessed as reduction in secreted alkaline phosphatase reporter activity at 10 uM preincubated for 3 hrs followed by stimulated with MDP for 20 hrs by Spectrophotometer method
Format: cell-based
Details: not given

Going from `CCCCOC(=O)CC1c2cccc(C)c2S(=O)(=O)N1S(C)(=O)=O` (stereo not drawn) to `CCCCOC(=O)CC1c2cccc(C)c2S(=O)(=O)N1C` (stereo not drawn), the inhibition falls from 5.29% to 4.63%.

First: CCCCNC(=O)CC1c2cccc(C)c2S(=O)(=O)N1C(=O)c1ccc(C(F)(F)F)cc1 (stereo not drawn)
Second: Cc1cccc2c1S(=O)(=O)N(C(=O)c1ccc(C(F)(F)F)cc1)C2CC(=O)O (stereo not drawn)
The inhibition of the first is higher: 17.7% for the first, 10.3% for the second.

Compared with `C=CCN1C(CC(=O)OCCCC)c2cccc(C)c2S1(=O)=O` (stereo not drawn), `CCCCOC(=O)CC1c2cccc(C)c2S(=O)(=O)N1CC` (stereo not drawn) is lower in inhibition: 5.52% for the first, -1% for the second.

Compared with `CCCCOC(=O)CC1c2cccc(C)c2S(=O)(=O)N1C(=O)/C=C/c1ccc(Cl)cc1` (stereo not drawn), `CCCCOC(=O)CC1c2cccc(C)c2S(=O)(=O)N1C(C)=O` (stereo not drawn) is lower in inhibition: 35% for the first, 6.59% for the second.

Compared with `CCCCOC(=O)CC1c2cccc(C)c2S(=O)(=O)N1C(=O)OC` (stereo not drawn), `CCCCOC(=O)CC1c2cccc(C)c2S(=O)(=O)N1C(=O)c1ccco1` (stereo not drawn) is higher in inhibition: -0.67% for the first, 1.83% for the second.

Going from `CCCCOC(=O)CC1c2cccc(C)c2S(=O)(=O)N1/C=C\C(=O)OCC` (stereo not drawn) to `CCCCOC(=O)CC1c2cccc(C)c2S(=O)(=O)N1CCCC` (stereo not drawn), the inhibition falls from 20.6% to 9.07%.

First: CCCCOC(=O)CC1c2cccc(C)c2S(=O)(=O)N1C(=O)c1ccccc1 (stereo not drawn)
Second: CCCCOC(=O)CC1c2cccc(C)c2S(=O)(=O)N1CC(=O)c1ccc(C(F)(F)F)cc1 (stereo not drawn)
The inhibition of the first is higher: 24.3% for the first, 7.2% for the second.

Compared with `CCCCOC(=O)/C=C/c1cc(C)cc2c1S(=O)(=O)N(C(=O)c1ccc(C(F)(F)F)cc1)C2CC(=O)OCCCC` (stereo not drawn), `CCCCOC(=O)/C=C1\c2cccc(C)c2S(=O)(=O)N1C(=O)c1ccc(C(F)(F)F)cc1` is higher in inhibition: 31.4% for the first, 54.4% for the second.

Compared with `Cc1cccc2c1S(=O)(=O)N(C(=O)c1ccc(C(F)(F)F)cc1)C2CC(N)=O` (stereo not drawn), `Cc1cccc2c1S(=O)(=O)N(C(=O)c1ccc(C(F)(F)F)cc1)C2CC(=O)Nc1ccccc1` (stereo not drawn) is higher in inhibition: -9.14% for the first, 30.3% for the second.

Same assay, conditions: filed as antagonist

Compared with `CCCCOC(=O)CC1c2cccc(C)c2S(=O)(=O)N1Cc1ccccc1` (stereo not drawn), `CCCCOC(=O)CC1c2cccc(C)c2S(=O)(=O)N1Cc1ccc(C(F)(F)F)cc1` (stereo not drawn) is higher in inhibition: 41.4% for the first, 42.5% for the second.

Compared with `CCCCOC(=O)CC1c2cccc(C)c2S(=O)(=O)N1C(=O)c1ccc(C)cc1` (stereo not drawn), `CCCCOC(=O)CC1c2cccc(C)c2S(=O)(=O)N1NC(=O)c1ccc(C(F)(F)F)cc1` (stereo not drawn) is higher in inhibition: 55.5% for the first, 60% for the second.

In the case of `CCCCOCCC1c2cccc(C)c2S(=O)(=O)N1C(=O)c1ccc(C(F)(F)F)cc1` (stereo not drawn), the inhibition is reported as 45.9%.

Tested on: not listed separately
Assay: Cytotoxicity against human HEK-Blue hNOD1 cells assessed as cell viability measured by SRB assay
Format: cell-based
Details: not given
Summary of the method: (§1)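 Run on the same HEK-Blue hNOD1 (C12-iE-DAP 50 ng/mL) or hNOD2 (MDP 100 ng/mL) wells after SEAP readout, following 3 h compound plus 20 h stimulation. Cells fixed in 80% TCA, 4 °C, 1 h; SRB in 1% acetic acid, 10 min; washed, dried; dye dissolved in 10 mM Tris base; A515. Growth inhibition = (C−T)/C × 100, n = 3.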

With `CCCCOC(=O)CC1c2cccc(C)c2S(=O)(=O)N1C(=O)c1cccc(C(F)(F)F)c1` (stereo not drawn) the Activity was “Non-Toxic”.

Tested on: not listed separately
Assay: Cytotoxicity against human HEK-Blue hNOD2 cells assessed as cell viability measured by SRB assay
Format: cell-based
Details: not given
Summary of the method: as §1

With `CCCCOC(=O)CC1c2cccc(C)c2S(=O)(=O)N1C(=O)c1cccc(C(F)(F)F)c1` (stereo not drawn) the Activity was “Non-Toxic”.
